According to ChEMBL document CHEMBL4425103, “Diving into the Water: Inducible Binding Conformations for BRD4, TAF1(2), BRD9, and CECR2 Bromodomains” (J Med Chem, 2016):

What was measured:
Peregrin = biological target: T1, Peregrin (Homo sapiens, UniProt P55201); experiment: Displacement of biotinylated JQ1 analog from recombinant His-tagged BRPF1 (unknown origin) incubated for 10 mins by TR-FRET assay
T1 sequence (P55201 whole entry): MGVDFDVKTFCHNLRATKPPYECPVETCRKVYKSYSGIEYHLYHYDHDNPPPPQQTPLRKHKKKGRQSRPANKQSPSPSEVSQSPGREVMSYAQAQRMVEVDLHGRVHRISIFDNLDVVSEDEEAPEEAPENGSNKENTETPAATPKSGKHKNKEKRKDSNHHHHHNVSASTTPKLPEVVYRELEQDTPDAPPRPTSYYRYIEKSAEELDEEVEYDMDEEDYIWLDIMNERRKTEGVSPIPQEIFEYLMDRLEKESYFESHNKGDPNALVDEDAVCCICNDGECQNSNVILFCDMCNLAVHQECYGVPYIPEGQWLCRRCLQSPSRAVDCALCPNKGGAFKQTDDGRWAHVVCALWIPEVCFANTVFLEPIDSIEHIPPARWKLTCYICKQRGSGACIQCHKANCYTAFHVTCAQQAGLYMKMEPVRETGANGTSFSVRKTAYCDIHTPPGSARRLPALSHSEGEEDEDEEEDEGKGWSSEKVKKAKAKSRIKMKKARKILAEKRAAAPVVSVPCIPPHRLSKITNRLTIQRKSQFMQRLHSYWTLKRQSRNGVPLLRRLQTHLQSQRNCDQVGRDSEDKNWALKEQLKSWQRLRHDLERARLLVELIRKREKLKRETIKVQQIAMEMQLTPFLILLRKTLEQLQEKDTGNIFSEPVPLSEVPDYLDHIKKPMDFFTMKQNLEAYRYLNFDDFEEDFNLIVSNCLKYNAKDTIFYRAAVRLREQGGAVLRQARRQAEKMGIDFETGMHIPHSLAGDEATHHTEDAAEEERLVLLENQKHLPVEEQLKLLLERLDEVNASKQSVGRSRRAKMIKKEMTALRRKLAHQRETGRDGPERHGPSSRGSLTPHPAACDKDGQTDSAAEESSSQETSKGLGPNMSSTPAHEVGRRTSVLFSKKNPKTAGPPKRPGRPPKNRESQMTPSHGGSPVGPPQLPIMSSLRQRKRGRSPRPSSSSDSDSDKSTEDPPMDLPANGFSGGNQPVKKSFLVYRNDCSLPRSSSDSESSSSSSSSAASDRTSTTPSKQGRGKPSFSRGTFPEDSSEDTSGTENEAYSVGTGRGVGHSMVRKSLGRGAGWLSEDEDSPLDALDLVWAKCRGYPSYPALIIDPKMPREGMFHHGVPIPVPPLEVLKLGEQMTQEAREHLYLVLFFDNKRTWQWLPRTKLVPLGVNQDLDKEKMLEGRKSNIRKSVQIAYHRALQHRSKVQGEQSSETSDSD
Procedure, shortened: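 Bromodomain, then biotinylated ligand, each added with 10 min incubation. Anti-His europium (0.2 nM) plus streptavidin-APC followed for 40 min. 10-point titrations in duplicate, at least 2 independent runs.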

[1] = biological target: T2, Transcription initiation factor TFIID subunit 1 (Homo sapiens, UniProt P21675); experiment: Inhibition of recombinant His-tagged TAF1 isoform-1 (unknown origin) using biotinylated ligand incubated for 10 mins by TR-FRET assay
[2] = biological target: T3, Bromodomain-containing protein 9 (Homo sapiens, UniProt Q9H8M2); experiment: Displacement of biotinylated JQ1 analog from recombinant His-tagged BRD9 (unknown origin) incubated for 10 mins by TR-FRET assay
T3 sequence (Q9H8M2 whole entry): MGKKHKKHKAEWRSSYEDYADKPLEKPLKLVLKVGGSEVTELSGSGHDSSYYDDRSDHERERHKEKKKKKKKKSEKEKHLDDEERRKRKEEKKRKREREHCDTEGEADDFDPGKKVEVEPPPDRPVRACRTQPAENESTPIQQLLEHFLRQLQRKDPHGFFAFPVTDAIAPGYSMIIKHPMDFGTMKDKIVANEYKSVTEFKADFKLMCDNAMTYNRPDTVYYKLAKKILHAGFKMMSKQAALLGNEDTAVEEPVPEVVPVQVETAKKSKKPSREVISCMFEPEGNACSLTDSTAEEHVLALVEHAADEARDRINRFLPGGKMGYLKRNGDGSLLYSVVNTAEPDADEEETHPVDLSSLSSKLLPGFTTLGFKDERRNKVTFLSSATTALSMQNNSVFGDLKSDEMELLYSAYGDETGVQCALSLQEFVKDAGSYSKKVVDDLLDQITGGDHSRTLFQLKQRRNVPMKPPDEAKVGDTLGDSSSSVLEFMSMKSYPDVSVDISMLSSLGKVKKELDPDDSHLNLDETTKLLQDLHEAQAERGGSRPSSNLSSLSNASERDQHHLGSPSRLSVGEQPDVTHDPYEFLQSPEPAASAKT

[3] = biological target: T4, Bromodomain-containing protein 4 (Homo sapiens, UniProt O60885); experiment: Inhibition of recombinant His-tagged BRD4 bromodomain2 (unknown origin) using biotinylated ligand incubated for 10 mins by TR-FRET assay
[4] = biological target: T2, Transcription initiation factor TFIID subunit 1; experiment: Inhibition of recombinant His-tagged TAF1 isoform-2 (unknown origin) using biotinylated ligand incubated for 10 mins by TR-FRET assay
CREB-binding protein = CREB-binding protein (Homo sapiens, UniProt Q92793); experiment: Displacement of biotinylated JQ1 analog from recombinant His-tagged CBP (unknown origin) incubated for 10 mins by TR-FRET assay
[5] = biological target: Chromatin remodeling regulator CECR2 (Homo sapiens, UniProt Q9BXF3); experiment: Inhibition of recombinant His-tagged CECR2 (unknown origin) using biotinylated ligand incubated for 10 mins by TR-FRET assay
[6] = biological target: T4, Bromodomain-containing protein 4; experiment: Inhibition of recombinant His-tagged BRD4 bromodomain1 (unknown origin) using biotinylated ligand incubated for 10 mins by TR-FRET assay

T2 sequence (P21675 whole entry, canonical isoform): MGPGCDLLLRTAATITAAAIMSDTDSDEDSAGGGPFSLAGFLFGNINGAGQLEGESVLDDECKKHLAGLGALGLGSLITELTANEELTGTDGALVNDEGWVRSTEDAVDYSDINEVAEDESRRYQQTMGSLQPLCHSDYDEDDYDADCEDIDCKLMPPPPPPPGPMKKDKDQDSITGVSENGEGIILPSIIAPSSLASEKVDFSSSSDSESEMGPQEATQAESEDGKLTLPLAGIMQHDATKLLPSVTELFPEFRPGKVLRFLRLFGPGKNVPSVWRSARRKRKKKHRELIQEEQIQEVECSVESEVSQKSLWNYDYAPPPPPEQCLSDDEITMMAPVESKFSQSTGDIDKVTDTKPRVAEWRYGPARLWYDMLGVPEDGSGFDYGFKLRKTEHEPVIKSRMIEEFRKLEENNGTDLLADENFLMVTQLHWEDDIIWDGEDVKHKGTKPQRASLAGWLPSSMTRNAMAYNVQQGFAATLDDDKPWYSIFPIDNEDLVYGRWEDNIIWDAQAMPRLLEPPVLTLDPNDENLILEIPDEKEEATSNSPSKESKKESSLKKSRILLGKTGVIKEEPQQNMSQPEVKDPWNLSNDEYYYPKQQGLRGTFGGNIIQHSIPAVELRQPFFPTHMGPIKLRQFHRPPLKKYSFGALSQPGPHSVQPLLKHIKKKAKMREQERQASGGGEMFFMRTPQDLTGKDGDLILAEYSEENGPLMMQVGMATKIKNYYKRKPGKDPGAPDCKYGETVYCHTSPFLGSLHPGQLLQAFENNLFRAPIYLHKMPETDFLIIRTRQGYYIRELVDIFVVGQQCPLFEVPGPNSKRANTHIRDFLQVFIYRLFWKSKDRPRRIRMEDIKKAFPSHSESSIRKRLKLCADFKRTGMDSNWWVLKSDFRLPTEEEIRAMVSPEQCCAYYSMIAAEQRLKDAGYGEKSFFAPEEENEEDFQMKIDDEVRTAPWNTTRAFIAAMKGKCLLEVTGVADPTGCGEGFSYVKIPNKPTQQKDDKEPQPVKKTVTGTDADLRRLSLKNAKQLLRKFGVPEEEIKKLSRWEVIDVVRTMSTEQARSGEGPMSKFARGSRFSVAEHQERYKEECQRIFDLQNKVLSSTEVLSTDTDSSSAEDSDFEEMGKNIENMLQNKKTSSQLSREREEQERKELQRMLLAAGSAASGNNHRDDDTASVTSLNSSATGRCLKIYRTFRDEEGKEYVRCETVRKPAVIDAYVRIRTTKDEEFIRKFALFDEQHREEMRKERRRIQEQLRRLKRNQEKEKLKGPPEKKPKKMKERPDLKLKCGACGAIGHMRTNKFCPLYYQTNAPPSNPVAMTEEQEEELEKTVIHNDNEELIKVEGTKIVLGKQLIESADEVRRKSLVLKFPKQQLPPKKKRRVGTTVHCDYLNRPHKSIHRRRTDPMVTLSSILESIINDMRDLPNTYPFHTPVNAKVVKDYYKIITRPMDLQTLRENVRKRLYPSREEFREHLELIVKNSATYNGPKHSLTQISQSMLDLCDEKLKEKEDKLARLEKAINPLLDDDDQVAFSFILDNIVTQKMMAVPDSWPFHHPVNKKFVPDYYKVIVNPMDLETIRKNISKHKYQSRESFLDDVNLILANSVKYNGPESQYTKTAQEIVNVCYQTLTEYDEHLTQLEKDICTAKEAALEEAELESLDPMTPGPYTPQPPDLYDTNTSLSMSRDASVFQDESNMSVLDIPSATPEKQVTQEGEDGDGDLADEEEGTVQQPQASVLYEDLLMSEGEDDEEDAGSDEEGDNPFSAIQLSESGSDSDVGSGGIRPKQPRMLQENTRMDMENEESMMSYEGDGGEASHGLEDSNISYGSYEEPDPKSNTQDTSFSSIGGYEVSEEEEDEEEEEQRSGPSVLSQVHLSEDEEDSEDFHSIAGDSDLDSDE
CREB-binding protein, sequence (Q92793 whole entry): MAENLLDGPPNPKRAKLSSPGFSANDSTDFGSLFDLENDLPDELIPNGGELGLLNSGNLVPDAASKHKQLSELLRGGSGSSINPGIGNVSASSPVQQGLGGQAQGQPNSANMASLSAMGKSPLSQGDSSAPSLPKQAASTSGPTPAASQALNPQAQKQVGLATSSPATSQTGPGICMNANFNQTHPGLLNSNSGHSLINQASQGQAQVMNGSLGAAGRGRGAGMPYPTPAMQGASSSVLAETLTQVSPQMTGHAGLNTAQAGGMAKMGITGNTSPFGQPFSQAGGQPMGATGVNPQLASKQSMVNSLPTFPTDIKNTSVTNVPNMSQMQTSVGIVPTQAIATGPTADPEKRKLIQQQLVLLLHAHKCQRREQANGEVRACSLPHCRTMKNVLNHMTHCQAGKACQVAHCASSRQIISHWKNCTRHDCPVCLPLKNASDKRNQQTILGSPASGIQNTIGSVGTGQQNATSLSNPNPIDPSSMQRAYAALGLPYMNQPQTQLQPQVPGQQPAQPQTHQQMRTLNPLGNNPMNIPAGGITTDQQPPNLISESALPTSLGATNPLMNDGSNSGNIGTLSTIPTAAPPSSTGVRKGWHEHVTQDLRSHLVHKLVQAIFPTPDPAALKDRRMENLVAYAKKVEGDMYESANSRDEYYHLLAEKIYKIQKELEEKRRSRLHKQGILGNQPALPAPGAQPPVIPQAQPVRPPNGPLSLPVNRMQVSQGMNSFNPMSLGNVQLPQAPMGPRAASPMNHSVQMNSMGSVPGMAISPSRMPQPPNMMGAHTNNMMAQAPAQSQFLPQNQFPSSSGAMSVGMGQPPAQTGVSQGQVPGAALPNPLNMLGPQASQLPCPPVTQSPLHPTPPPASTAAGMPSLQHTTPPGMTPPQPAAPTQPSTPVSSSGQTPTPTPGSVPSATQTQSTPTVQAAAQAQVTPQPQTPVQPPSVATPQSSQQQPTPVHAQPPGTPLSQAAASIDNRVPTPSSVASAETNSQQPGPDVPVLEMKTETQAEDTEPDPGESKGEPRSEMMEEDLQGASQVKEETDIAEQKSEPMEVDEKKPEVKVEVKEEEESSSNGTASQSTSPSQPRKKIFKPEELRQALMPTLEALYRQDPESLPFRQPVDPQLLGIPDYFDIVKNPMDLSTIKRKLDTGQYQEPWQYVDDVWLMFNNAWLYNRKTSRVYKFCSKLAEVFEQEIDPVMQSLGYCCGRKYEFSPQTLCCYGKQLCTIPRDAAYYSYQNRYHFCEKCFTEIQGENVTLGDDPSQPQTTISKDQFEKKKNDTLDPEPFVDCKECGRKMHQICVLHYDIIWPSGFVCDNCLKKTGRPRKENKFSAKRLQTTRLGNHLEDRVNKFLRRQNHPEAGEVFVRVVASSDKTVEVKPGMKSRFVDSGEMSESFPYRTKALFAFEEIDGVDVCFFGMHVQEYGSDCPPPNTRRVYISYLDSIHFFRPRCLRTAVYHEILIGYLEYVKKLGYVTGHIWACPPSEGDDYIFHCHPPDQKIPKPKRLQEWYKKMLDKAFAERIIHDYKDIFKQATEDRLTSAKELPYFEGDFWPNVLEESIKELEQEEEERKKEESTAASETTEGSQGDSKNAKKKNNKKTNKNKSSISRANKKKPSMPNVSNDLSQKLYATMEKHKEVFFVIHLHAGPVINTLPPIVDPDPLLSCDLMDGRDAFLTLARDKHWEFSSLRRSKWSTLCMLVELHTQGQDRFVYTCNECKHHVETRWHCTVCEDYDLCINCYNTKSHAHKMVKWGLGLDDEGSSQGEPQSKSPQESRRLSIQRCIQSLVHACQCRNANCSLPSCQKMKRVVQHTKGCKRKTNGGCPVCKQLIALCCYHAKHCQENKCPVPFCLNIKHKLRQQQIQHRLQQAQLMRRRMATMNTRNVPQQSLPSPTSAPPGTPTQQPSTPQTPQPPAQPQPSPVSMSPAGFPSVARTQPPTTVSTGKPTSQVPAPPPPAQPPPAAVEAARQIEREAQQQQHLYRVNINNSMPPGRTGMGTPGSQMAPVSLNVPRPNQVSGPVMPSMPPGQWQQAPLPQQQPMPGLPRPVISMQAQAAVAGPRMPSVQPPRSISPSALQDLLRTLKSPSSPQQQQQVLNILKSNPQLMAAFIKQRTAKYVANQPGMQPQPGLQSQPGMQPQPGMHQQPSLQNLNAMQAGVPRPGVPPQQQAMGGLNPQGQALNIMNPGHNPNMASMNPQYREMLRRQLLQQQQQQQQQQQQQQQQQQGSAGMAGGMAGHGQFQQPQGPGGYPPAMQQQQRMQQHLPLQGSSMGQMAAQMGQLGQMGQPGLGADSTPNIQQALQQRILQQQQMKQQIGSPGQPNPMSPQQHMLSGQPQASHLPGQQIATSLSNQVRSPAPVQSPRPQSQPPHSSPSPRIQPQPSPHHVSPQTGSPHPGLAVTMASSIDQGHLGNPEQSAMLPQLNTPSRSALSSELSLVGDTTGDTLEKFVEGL

| IC50 (Peregrin) | IC50 [1] | IC50 [2] | IC50 [3] | IC50 [4] | IC50 (CREB-binding protein) | IC50 [5] | IC50 [6] | Compound |
| --- | --- | --- | --- | --- | --- | --- | --- | --- |
| > 20 µM | – | – | – | – | – | – | – | C=CCCn1cc(-c2cccc(C(=O)N(C)C)c2)c2cc[nH]c2c1=O |
| 53.8 µM | 38.9 µM | 13.7 µM | 7.5 µM | 23.7 µM | 11.8 µM | 42.8 µM | 18.4 µM | Cn1ccc2cc[nH]c2c1=O |
| > 20 µM | – | – | – | – | – | – | – | C/C=C/Cn1cc(-c2cccc(C(=O)N(C)C)c2)c2cc[nH]c2c1=O |
